Source: ChEMBL document CHEMBL1136762, “Methoxylation of desazadesferrithiocin analogues: enhanced iron clearing efficiency” (J Med Chem, 2003)

Key:
[1] = Partition coefficient (logP); format: physicochemical; conditions: octanol/water
How it was run: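 Shake-flask octanol–water distribution coefficient at pH 7.4 (50 mM TRIS), not corrected for ionization. Quadruplicate samples were shaken overnight with 1-octanol at 22–24 °C and the layers settled 1–2 h before separation. Quantified by UV spectrometry and expressed as the log of the fraction in the octanol layer.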

Monkey [2] = experiment: Iron clearing activity when administered 150 uM/kg orally to Cebus apella Primates (n = 4) [% stool/% urine = 81/19]; format: functional
Monkey [3] = experiment: Iron clearing activity when administered 150 uM/kg orally to Cebus apella Primates (n = 4) [% stool/% urine = 70/30]; format: functional
Monkey [4] = experiment: Iron clearing activity when administered 150 uM/kg orally to Cebus apella Primates (n = 4) [% stool/% urine = 86/14]; format: functional

In the case of `COc1ccc(C2=N[C@@H](C(=O)O)CS2)c(O)c1`, the logP [1] is reported as -0.89 and the Efficiency (Monkey [2]) is reported as 16.2%.
Compound `COc1ccc(C2=N[C@@](C)(C(=O)O)CS2)c(O)c1` has an Efficiency (Monkey [3]) of 24.4% and a logP [1] of -0.7.
Compound `C[C@]1(C(=O)O)CSC(c2ccc(O)cc2O)=N1` [DEFERITRIN] has a logP [1] of -1.05 and an Efficiency (Monkey [4]) of 13.4%.
With `CC1(C)SC(c2ccc(O)cc2O)=N[C@H]1C(=O)O` the Efficiency (Monkey [3]) was 12.3% and the logP [1] was -0.91.
For `O=C(O)[C@H]1CSC(c2ccc(O)cc2O)=N1`, the Efficiency (Monkey [3]) was 4.2% and the logP [1] was -1.33.
